Laboratory results from ChEMBL document CHEMBL4513216, “Probing the Open Global Health Chemical Diversity Library for Multistage-Active Starting Points for Next-Generation Antimalarials” (ACS Infect Dis, 2020).

Assay: Toxicity liver stage against HepG2, at 10uM
Type: cell-based
Parameters: test concentration 10 uM, cell line HepG2-A16-CD81EGFP
Conditions: human, HepG2-A16-CD81EGFP cells; read-out: INHIBITION
In short: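 Uninfected HepG2-A16-CD81EGFP cells, 3 × 10^3 per well, 1536-well, plated on prespotted compound at 10 μM final, parasite-free screening media added to match infected plates; puromycin 10 μM positive, DMSO 0.5% negative; run in parallel with 48 h PbLuc assay at 37 °C, 5% CO2; viability by CellTiter-Glo luminescence, normalized to controls.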

Row | SMILES | cytotoxicity at 10 µM [%]
1 | O=C(c1ccno1)N1CCOC[C@H](Oc2ccc(C(F)(F)F)cc2)C1 | 1.48
2 | Cc1noc([C@@H]2C[C@H](NC(=O)C3CCCCC3)CN2C)n1 | -4.89
3 | Cc1nc(-c2ccoc2)n(CC(=O)N(C)CC(C)C)c1C | -4.5
4 | O=C1CCNc2ncc(-c3ccccc3Cl)cc2CN1C1CC1 | 8.89
5 | CCOC(=O)[C@@H]1[C@@H](c2ccccc2)CN2CCNC[C@H]12 | 3.8
6 | COc1ccccc1C(=O)N1CC(=O)N(C2CCCCC2)CC(O)C1 (stereo unspecified) | -3.09
7 | O=S1(=O)CCC(S(=O)(=O)c2cccc(S(=O)(=O)N3CCCCCC3)c2)C1 (stereo unspecified) | -7.39
8 | COc1nn(C)cc1C(=O)N1CCC(C)CC1 | 5.97
9 | CC(=O)c1cccc(NC(=O)Cn2cnc(-c3cccs3)cc2=O)c1 | -4.44
10 | COc1ccc(C)cc1NC(=O)Nc1cnc(N2CCOCC2)nc1 | -9.67
11 | O=C(NC1CCN(c2ccc(-c3ccccc3F)nn2)C1)c1cc[nH]n1 (stereo unspecified) | 3.17
12 | Cc1cc(CNC(=O)c2cnoc2C)c(C)o1 | -6.32
13 | O=C(c1cnccn1)N1CCC2(CC1)C(=O)NCC2c1ccccc1 (stereo unspecified) | -3.68
14 | CN(C)CCN1Cc2ncn(C)c2C(COCC(=O)N(C)C)C1 (stereo unspecified) | 7.83
15 | Cc1cc(-n2nnc(C(=O)O)c2-c2ccncc2)ccc1F | 6.31
16 | COC(=O)CC(c1ccc(OC)c(OC)c1OC)c1c(O)n[nH]c1C (stereo unspecified) | 4.02
17 | CS(=O)(=O)Nc1ccn(Cc2ccc(Br)cc2)n1 | 10.9
18 | O=C(CCn1ncc2c(Cl)cccc21)NCCCO | 7.63
19 | Cc1nnc(NC(=O)C(C)n2ncc(Br)c2C)s1 (stereo unspecified) | 1.81
20 | CCn1nc(C)c2nnn(CC(=O)Nc3ccccc3)c(=O)c21 | 9.02
21 | Cc1c(C2=NS(=O)(=O)N(C)C(C(=O)Nc3ccc(Br)cc3)=C2)cnn1C | 11.7
22 | CCc1cc(C(=O)N2CCC(c3cc4ncccc4cn3)CC2)no1 | -14.4
23 | COCC(=O)N1CCOC(c2ccc(N(C)C)cn2)C1 (stereo unspecified) | -13.1

Row | SMILES | cytotoxicity at 10 µM [%]
24 | Cc1ncsc1CN1CC[C@H](O)[C@@H](n2cnc3c(N)ncnc32)CC1 | -10.8
25 | Cc1ccc(-c2nc(CCNCc3ccncc3)co2)cc1 | -4.96
26 | CN(Cc1ccccc1)C(=O)c1cc2c(c(S(N)(=O)=O)c1)CCC2 | -41.5
27 | COc1cc(F)ccc1NC(=O)NC(C)C(=O)NC(C)(C)C (stereo unspecified) | -6.1
28 | CC(C)c1cc(N2CCC(NS(C)(=O)=O)C2)nc(C(C)C)n1 (stereo unspecified) | 4.34
29 | CC(=O)NCC(=O)Nc1cc(C)n(-c2ccc(Cl)cc2Cl)n1 | -140
30 | Cc1ccc(CN(C)C(=O)CCn2c(=O)n(C)c3ccccc32)o1 | 4
31 | COc1ccc(C(C)NCCC(N)=O)cc1F (stereo unspecified) | -7.77
32 | O=C(NCc1nnc2n1CCC2)c1ccc(Br)s1 | 2.74
33 | Cc1cc(NC(=O)C2CCN(c3ncccc3C#N)CC2)no1 | 3.54
34 | COCCCNc1cc(C(=O)N2CCOCC2)ccc1C | 7.1
35 | COCCOc1ccc(CNC2CCc3ncnn3C2)cc1OC (stereo unspecified) | -7.2
36 | CNS(=O)(=O)c1ccc(CNC(=O)C2CN(C)CCO2)cc1 (stereo unspecified) | -14.1
37 | Cc1nn(C)c(C)c1CC(=O)N1CCCC(CNS(C)(=O)=O)C1 (stereo unspecified) | 3.3
38 | CCCN1CCC(NC(=O)c2ccnc(SCC)c2)CC1 | -4.14
39 | NCC1(c2cccc(F)c2)CCOCC1 | -7.87
40 | O=C(NCCc1nnc2n1CCC2)N(Cc1ccco1)C1CCCC1 | 5.04
41 | Cc1ccc(C(=O)N2CCOC(c3nc(C(C)(C)C)n[nH]3)C2)c(=O)[nH]1 (stereo unspecified) | 1.31
42 | CCS(=O)(=O)CCCOc1nc(-c2ccccc2Cl)no1 | -6.14
43 | O=C(NS(=O)(=O)c1ccc(Cl)cc1F)c1cccc2c1OCCO2 | -5.33
44 | CCCNC(=O)CCNC(=O)c1sc2ccc(F)cc2c1C | 3.33
45 | CCC(CC)C(=O)NCc1cn2cc(Br)ccc2n1 | 5.17
46 | CC(C)(C)OC(=O)N1CCC[C@H](NCc2cc[nH]c2)C1 | 1.05

Row | SMILES | cytotoxicity at 10 µM [%]
47 | CC1(C)CN(C(=O)Nc2ccc(Cn3cccn3)cc2)CCO1 | 45.1
48 | Cc1cc(NC(=O)Nc2ccc3c(ccn3CCN(C)C)c2)n(C)n1 | 3.38
49 | CCOc1cc(NC(=O)N(C)Cc2ncnn2C)ccc1C | 13.4
50 | COC(=O)c1ccc(NC(=O)CCc2ccncc2)c(C)c1 | 7.83
51 | COC(=O)CCC(=O)NC1CCCc2cc(OC(F)F)ccc21 (stereo unspecified) | -4.52
52 | CCC1CCCCCN1C(=O)c1cc(C#N)c(SC)[nH]c1=O (stereo unspecified) | 12
53 | CN(C)c1cccc(C2CCCN2CCCN2CCOC2=O)c1 (stereo unspecified) | -10.2
54 | O=C(NCc1cc[nH]n1)N1CCC(Oc2ccccc2Cl)CC1 | 8.16
55 | CCN1CCNC(=O)C12CCN(C(=O)Cc1ccccn1)CC2 | 4.71
56 | O=C(c1ccc[nH]1)N1CCCn2cnc(COCC3CC3)c2C1 | -73.6
57 | Cc1nc(COC[C@H]2CCC[C@]23CN(C2CCOC2)CCO3)cs1 (stereo partly specified) | -79.5
58 | CN(Cc1ccccn1)c1nccc(N2CCN[C@H]3CS(=O)(=O)C[C@H]32)n1 | 10.5
59 | CC(C)c1cc(NCC2(N(C)C)CCCC2)ncn1 | 4.22
60 | Cc1n[nH]c(SCCNC2CCN(c3nc4ccccc4s3)CC2)n1 | -6.92
61 | Cc1nc(N2C[C@@H](CN3CCCN(C)CC3)[C@@H](CO)C2)c2ccsc2n1 | -6.56
62 | NC(=O)Cn1ccnc1C1CCCN(Cc2nc3ccccc3s2)C1 (stereo unspecified) | -17
63 | c1ccc2c(c1)CC(N1CCCC(NCc3ccc4nonc4c3)C1)C2 (stereo unspecified) | 5.6
64 | COc1nc2c(cc1C(=O)NCCCc1nnc(N)s1)CCC2 | 4.37
65 | Fc1ccccc1Cc1noc(CN2CCC(C3CCCCC3)C2)n1 (stereo unspecified) | 0.372
66 | Cc1nc(CN(C)c2nccc(C(F)(F)F)n2)cs1 | 1.15
67 | COc1ccc(OC)c(C2CCN(C(=O)C3CCOCC3)C2)c1 (stereo unspecified) | 5.6
68 | Cc1ccccc1SCC(=O)Nn1cnnc1 | -43.1
69 | Cn1ccnc1SCCNc1ccnc(C(F)(F)F)n1 | -50.4

Row | SMILES | cytotoxicity at 10 µM [%]
70 | c1ccc(CN(Cc2cccc3cnccc23)CC2CCCO2)nc1 (stereo unspecified) | -5.68
71 | COCC1CCN(c2nc(C(C)(C)C)nc3c2cnn3C)C1 (stereo unspecified) | -8.44
72 | Cc1cc(N2CCC(n3cc(CN4CCNCC4)nn3)CC2)ccn1 | -1.83
73 | COc1cc(F)ccc1-c1cc(N)ccn1 | -9.5
74 | COc1cccc(OC2CN(C(=O)c3ccnc(OC)c3)C2)c1 | -6.52
75 | CC(C)n1ccnc1CN1CCOC(CC2CCCCC2)C1 (stereo unspecified) | -138
76 | O=c1cc(N2CCNCC2)cnn1CCCn1cccn1 | -48
77 | Cn1cc(-c2c(C#N)c(N)nc3c2CCc2[nH]ccc2-3)cc1C#N | -1.68
78 | CCn1cc(CN2CCC(CCC(=O)Nc3ccccc3Cl)CC2)cn1 | -0.99
79 | CN(C)C(C(=O)NCc1cc(C(C)(C)C)n[nH]1)c1ccc(F)cc1 (stereo unspecified) | -5.54
80 | CCc1nc(N)nc(N2CCCC3(CCOCC3)C2)c1C | -123
81 | CC(c1cccc(-c2cn(Cc3ccoc3)nn2)c1)N(C)C (stereo unspecified) | 1.35
82 | CCc1cccc(OCCN(C)C(=O)c2ccccc2NCC(=O)O)c1 | -2.69
83 | CCc1nnc(NCc2cccc(OC)c2OC)o1 | 6.79
84 | CCOCCn1c(=O)[nH]c2cc(C(=O)N(C)CCc3cn[nH]c3)ccc21 | -21.7
85 | CC(=O)c1cc(CC(=O)NCc2ccc(CN(C)C)cc2)cs1 | -11.3
86 | Cc1cccnc1C(=O)N1CCCC(c2[nH]ncc2S(C)(=O)=O)C1 (stereo unspecified) | 7.58
87 | O=C(NCc1ccccc1Cn1cncn1)C1CC1 | -11.3
88 | CCOc1ccccc1N1CCN(C(=O)NCc2cc[nH]n2)CC1 | 5.48
89 | Cc1ccccc1CNC(=O)Cn1nc(-c2ccc(F)cc2)oc1=O | -7.63
90 | CC(=O)N(C)c1nc(CN2CCCC2c2cnn(C)c2)cs1 (stereo unspecified) | -16.1
91 | Cc1cc(NC(=O)CN2CCCC2c2noc(C(C)C)n2)no1 (stereo unspecified) | -14.3
92 | O=C(CCNc1ncccn1)N1CCCC(n2cccn2)C1 (stereo unspecified) | 0.2

Row | SMILES | cytotoxicity at 10 µM [%]
93 | CCc1ncc(C(=O)N2CCCC2Cn2cccn2)s1 (stereo unspecified) | -9.67
94 | c1cnnc(N2CCCC2CNCc2cc[nH]n2)c1 (stereo unspecified) | -0.807
95 | Cc1nc(-c2ccsc2)ccc1C(=O)NCCC(=O)N1CCCC1 | -9.57
96 | O=C(NCCn1nc2ccccn2c1=O)c1cccc2[nH]ncc12 | -0.472
97 | CNCc1ccc([C@@H]2CN(C)C[C@H]2C(N)=O)cc1 | 7.67
98 | CNC(=O)C(C)(C)N1CCC[C@H]1C(=O)NCCN(C)C | 2.2
99 | c1ccc(CC2CCN(Cc3ccnc(-c4cccnc4)n3)CC2)cc1 | 6.36
100 | Cc1noc(C)c1CN1CCCC2(CCN(CC3CCCC3)C2)C1 (stereo unspecified) | -4.1
101 | COc1ccc(CN2C[C@H]3CN(c4ccsc4)C(=O)[C@H]3C2)cc1 | 22.8
102 | CNCC(=O)N1CCCC(c2nccnc2Oc2cccc(F)c2)C1 (stereo unspecified) | 6.87
103 | c1cn2c(n1)CN(Cc1ccsc1)CC(Cn1cncn1)C2 (stereo unspecified) | -74.8
104 | COc1ncccc1CN1C[C@H]2CCN(C(C)C)C[C@H]2C1 | 2
105 | O=C(NC1CC2(CCN(CCO)CC2)c2ccccc21)c1ccno1 (stereo unspecified) | -12.2
106 | Cc1nc(COCc2cnc3n2CCN(CC2CCC2)C3C)cs1 (stereo unspecified) | -5.63
107 | Cn1ccnc1C(=O)N[C@@H]1CN(Cc2ccc(F)cc2)[C@@H]2CCCO[C@@H]21 | -111
108 | c1ccc(CN2CCOCC3(CCN(C4CCOCC4)C3)C2)cc1 (stereo unspecified) | 3.01
109 | CCS(=O)(=O)N1CC[C@@H]2[C@H](CC1)N(Cc1cccc(C)n1)CCS2(=O)=O | -3.98
110 | CCCn1ncc(-c2ccnc(N[C@@H]3C[C@H]4CC[C@@H]3C4)n2)c1C | 0.541
111 | CCCS(=O)(=O)N1C[C@@H]2C[C@H](C(=O)N(C)C)[C@H](C1)O2 | -74
